# Assay results: paper PMC9314948 (Diabetes, Obesity & Metabolism, 2022)
# “And” between values parts separate entries of the source, which are not always exact repeats. Identical values can stand only once.
# Tests used:
# obese women [1] = test: Study A: body weight, caloric intake and waist circumference; format: in vivo, human; settings: not significant vs placebo (1.24%)
# obese women [2] = test: Study B: caloric intake and body weight; format: in vivo, human
# In short: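 Double-blind crossover in inpatient obese women with six randomized sequences of three 4-day regimens separated by 5-day washouts: placebo/placebo, 2.5/2.0 mg, or 2.5 mg/placebo, given SC 1 h before breakfast and lunch. Meals are weighed before and after eating, and snacks are allowed 18:00-midnight. Subjects are weighed each morning before breakfast in underwear or scrubs. ITT analysis uses MMRM for intake and ANCOVA for weight change, with two-sided p.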
# [3] = Study A: accumulation of plasma bremelanotide concentration; format: in vivo, human; settings: plasma 1 h after first dose of the day, SC 3 times daily
# In short: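 Day 1 doses are 1.25 mg then 1.0 mg twice; later days are 2.5 mg then 2.0 mg twice. Plasma is sampled 1 h after the first daily dose on days 2, 8 and 15. Day 8/day 2 and day 15/day 2 ratios are computed, with accumulation defined as mean ratio 95% CI >1.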
# [4] = Study B: pharmacokinetics of SC bremelanotide; format: in vivo, human; settings: mean ± SD; for Cavg (D1) / Cmax (D1) / Cavg / RACC3.5 (ratio of day 4/day 1 concentrations 3.5 h postdose) / Tmax / Cmax: Study B; for Cmax (D1) / AUC(0-t) / Cmax: plasma; for Cavg: full dosing interval; for AUC(0-t): AUC0−3.5, Study B
# In short: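 A further sample is taken on day 4 at 3.5 h postdose. Plasma levels are measured by HPLC-MS/MS and analysed non-compartmentally. RACC3.5 is the day 4/day 1 ratio at 3.5 h postdose.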
# obese women [5] = test: Study A: adverse events; format: in vivo, human; settings: across Study A and Study B, subjects receiving bremelanotide
# In short: (§1)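 Treatment-emergent AEs, including SAEs, are recorded throughout both inpatient placebo-controlled, double-blind SC trials in premenopausal obese women, alongside vital signs, ECG, clinical laboratory tests and physical examination. The safety population is all randomized subjects given ≥1 dose.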
# obese women [6] = test: Study B: adverse events; format: in vivo, human
# In short: as §1
# obese women [7] = test: Study A: blood pressure; format: in vivo, human; settings: over the course of the study, also seen with placebo
# In short: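 Study A, three-times-daily SC dosing for 15 days. Blood pressure is taken at screening, on the 2 days before dosing, on the day after dosing, and 15 min predose and 1 h postdose at each dose on days 1-15, with subjects seated ≥5 min. Continuation requires systolic <155 and diastolic <95 mmHg. Post- vs predose changes are summarized descriptively by visit and treatment.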
# obese women [8] = test: Study B: blood pressure withdrawal criteria; format: in vivo, human; settings: 2.5 mg/2.0 mg dosing regimen
# In short: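 Crossover regimen of 2.5 mg SC 1 h before breakfast and 2.0 mg 1 h before lunch over a 4-day period. Blood pressure is measured daily pre- and postdose after ≥5 min seated. Subjects are withdrawn unless systolic <155 mmHg and diastolic <95 mmHg at all assessments.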
# murine model = settings: ref Palatin Technologies, Inc. data on file; cited from earlier work
# rat model = settings: ref Palatin Technologies, Inc. data on file; cited from earlier work
# [9] = once-daily (2.5 mg/0 mg) SC, dose 1, n = 17-22
# [10] = once-daily (2.5 mg/0 mg) SC, n = 17-22
# [11] = twice-daily (2.5 mg/2.0 mg) SC, dose 1, n = 19-20
# [12] = twice-daily (2.5 mg/2.0 mg) SC, n = 19-20
# [13] = human, in vivo, sc, once-daily (2.5 mg/0 mg) SC, n = 17-22
# [14] = human, in vivo, sc, twice-daily (2.5 mg/2.0 mg) SC, n = 19-20
# [15] = once-daily (2.5 mg/0 mg) SC, 4-day period, n = 22
# [16] = twice-daily (2.5 mg/2.0 mg) SC, 4-day period, n = 20
compound,measurement,setting,value
CCCC[C@H](NC(C)=O)C(=O)N[C@H]1CC(=O)NCCCC[C@@H](C(=O)O)NC(=O)[C@H](Cc2c[nH]c3ccccc23)NC(=O)[C@H](CCCNC(=N)N)NC(=O)[C@@H](Cc2ccccc2)NC(=O)[C@H](Cc2c[nH]cn2)NC1=O [bremelanotide],Mean decrease in waist circumference from baseline to day 16,obese women [1],1.63%
same,Daily caloric intake versus placebo,"obese women [2]; once or twice daily, all four treatment days, p < 0.001",significantly lower
same,Weight loss after 4 days versus placebo,"obese women [2]; once-daily (2.5 mg/0 mg) SC, p = .0805","numerically greater than weight loss observed in placebo‐treated subjects, but the difference did not reach statistical significance"
same,Mean weight loss from baseline after 4 days,"obese women [2]; twice-daily (2.5 mg/2.0 mg) SC, ITT, placebo 0.9 kg, p < .001",1.7 kg
same,Mean ratio of day 8/day 2 bremelanotide concentrations,[3],1.0
same,Mean ratio of day 15/day 2 bremelanotide concentrations,[3],1.1
same,Cavg (D1),[4]; [9],51.6 ± 10.1 ng/mL
same,Cmax (D1),[4]; [9],75.1 ± 16.1 ng/mL
same,Cavg,[4]; [10],25.2 ± 4.7 ng/mL
same,RACC3.5 (ratio of day 4/day 1 concentrations 3.5 h postdose),[4]; [10],1.0 ± 0.3
same,Tmax,[4]; [10],1.0 ± 0.3 h
same,Cavg (D1),[4]; [11],50.2 ± 9.4 ng/mL
same,Cmax (D1),[4]; [11],75.2 ± 16.3 ng/mL
same,Cavg,[4]; [12],41.7 ± 9.3 ng/mL
same,RACC3.5 (ratio of day 4/day 1 concentrations 3.5 h postdose),[4]; [12],1.0 and 1.0 ± 0.1
same,AUC(0-t),[4]; [13],181 ± 35.4 ng·h/mL
same,AUC(0-t),[4]; [14],176 ± 32.6 ng·h/mL
same,Cmax,[4]; [13],75.1 ± 16.1 ng/mL
same,Cmax,[4]; [14],83.8 ± 15.6 ng/mL
same,Tmax,"[4]; human, in vivo, sc, t max (D1), once-daily (2.5 mg/0 mg) SC, dose 1, n = 17-22",1 ± 0.3 h
same,Tmax,"[4]; human, in vivo, sc, t max (D1), twice-daily (2.5 mg/2.0 mg) SC, dose 1, n = 19-20",0.9 ± 0.4 h
same,Tmax,"[4]; human, in vivo, sc, t max, twice-daily (2.5 mg/2.0 mg) SC, n = 19-20",3.3 ± 2 h
same,Subjects experiencing nausea,obese women [5],18% to 30
same,AE leading to treatment discontinuation: Nausea,obese women [6]; [15],1 (4.5) n (%)
same,AE leading to treatment discontinuation: Vomiting,obese women [6]; [15],1 (4.5) n (%)
same,AE: Decreased appetite,obese women [6]; [15],2 (9.1) n (%)
same,AE: Ephelides,obese women [6]; [15],0 n (%)
same,AE: Feeling hot,obese women [6]; [15],2 (9.1) n (%)
same,AE: Flatulence,obese women [6]; [15],1 (4.5) n (%)
same,AE: Flushing,obese women [6]; [15],4 (18.2) n (%)
same,AE: Headache,obese women [6]; [15],2 (9.1) n (%)
same,AE: Injection site erythema,obese women [6]; [15],9 (40.9) n (%)
same,AE: Injection site pain,obese women [6]; [15],7 (31.8) n (%)
same,AE: Injection site pruritus,obese women [6]; [15],2 (9.1) n (%)
same,AE: Injection site reaction,obese women [6]; [15],16 (72.7) n (%)
same,AE: Injection site swelling,obese women [6]; [15],2 (9.1) n (%)
same,AE: Libido increased,obese women [6]; [15],3 (13.6) n (%)
same,AE: Nausea,obese women [6]; [15],4 (18.2) n (%)
same,AE: Pigmentation disorder,obese women [6]; [15],6 (27.3) n (%)
same,AE: Procedural dizziness,obese women [6]; [15],2 (9.1) n (%)
same,AE: Skin hyperpigmentation,obese women [6]; [15],0 n (%)
same,AE: Vessel puncture site haemorrhage,obese women [6]; [15],0 n (%)
same,Subjects experiencing an AE leading to treatment discontinuation,obese women [6]; [15],2 (9.1) n (%)
same,Subjects experiencing ≥1 AE,obese women [6]; [15],21 (95.5) n (%)
same,Subjects experiencing ≥1 AE: Mild,obese women [6]; [15],21 (95.5) n (%)
same,Subjects experiencing ≥1 AE: Moderate,obese women [6]; [15],4 (18.2) n (%)
same,Subjects experiencing ≥1 AE: Severe,obese women [6]; [15],0 n (%)
same,Subjects experiencing ≥1 treatment‐related AE,obese women [6]; [15],21 (95.5) n (%)
same,Treatment‐related AE: Decreased appetite,obese women [6]; [15],2 (9.1) n (%)
same,Treatment‐related AE: Ephelides,obese women [6]; [15],0 n (%)
same,Treatment‐related AE: Feeling hot,obese women [6]; [15],2 (9.1) n (%)
same,Treatment‐related AE: Flatulence,obese women [6]; [15],1 (4.5) n (%)
same,Treatment‐related AE: Flushing,obese women [6]; [15],4 (18.2) n (%)
same,Treatment‐related AE: Headache,obese women [6]; [15],2 (9.1) n (%)
same,Treatment‐related AE: Injection site erythema,obese women [6]; [15],9 (40.9) n (%)
same,Treatment‐related AE: Injection site pain,obese women [6]; [15],7 (31.8) n (%)
same,Treatment‐related AE: Injection site pruritus,obese women [6]; [15],2 (9.1) n (%)
same,Treatment‐related AE: Injection site reaction,obese women [6]; [15],16 (72.7) n (%)
same,Treatment‐related AE: Injection site swelling,obese women [6]; [15],2 (9.1) n (%)
same,Treatment‐related AE: Libido increased,obese women [6]; [15],3 (13.6) n (%)
same,Treatment‐related AE: Nausea,obese women [6]; [15],4 (18.2) n (%)
same,Treatment‐related AE: Pigmentation disorder,obese women [6]; [15],6 (27.3) n (%)
same,Treatment‐related AE: Skin hyperpigmentation,obese women [6]; [15],0 n (%)
same,Number of SAEs reported (in a single subject),"obese women [6]; once-daily bremelanotide, nausea, vomiting, hypersensitivity, dizziness, headache",Five
same,AE leading to treatment discontinuation: Vomiting,obese women [6]; [16],1 (5.0) n (%)
same,AE: Decreased appetite,obese women [6]; [16],0 n (%)
same,AE: Ephelides,obese women [6]; [16],2 (10.0) n (%)
same,AE: Feeling hot,obese women [6]; [16],0 n (%)
same,AE: Flatulence,obese women [6]; [16],3 (15.0) n (%)
same,AE: Flushing,obese women [6]; [16],3 (15.0) n (%)
same,AE: Headache,obese women [6]; [16],4 (20.0) n (%)
same,AE: Injection site erythema,obese women [6]; [16],5 (25.0) n (%)
same,AE: Injection site pain,obese women [6]; [16],8 (40.0) n (%)
same,AE: Injection site pruritus,obese women [6]; [16],3 (15.0) n (%)
same,AE: Injection site reaction,obese women [6]; [16],20 (100) n (%)
same,AE: Injection site swelling,obese women [6]; [16],2 (10.0) n (%)
same,AE: Libido increased,obese women [6]; [16],2 (10.0) n (%)
same,AE: Nausea,obese women [6]; [16],4 (20.0) n (%)
same,AE: Pigmentation disorder,obese women [6]; [16],2 (10.0) n (%)
same,AE: Procedural dizziness,obese women [6]; [16],0 n (%)
same,AE: Skin hyperpigmentation,obese women [6]; [16],3 (15.0) n (%)
same,AE: Vessel puncture site haemorrhage,obese women [6]; [16],2 (10.0) n (%)
same,Subjects experiencing an AE leading to treatment discontinuation,obese women [6]; [16],1 (5.0) n (%)
same,Subjects experiencing ≥1 AE,obese women [6]; [16],20 (100) n (%)
same,Subjects experiencing ≥1 AE: Mild,obese women [6]; [16],20 (100) n (%)
same,Subjects experiencing ≥1 AE: Moderate,obese women [6]; [16],1 (5.0) n (%)
same,Subjects experiencing ≥1 AE: Severe,obese women [6]; [16],0 n (%)
same,Subjects experiencing ≥1 SAE,obese women [6]; [16],0
same,Subjects experiencing ≥1 treatment‐related AE,obese women [6]; [16],20 (100) n (%)
same,Treatment‐related AE: Decreased appetite,obese women [6]; [16],0 n (%)
same,Treatment‐related AE: Ephelides,obese women [6]; [16],2 (10.0) n (%)
same,Treatment‐related AE: Feeling hot,obese women [6]; [16],0 n (%)
same,Treatment‐related AE: Flatulence,obese women [6]; [16],2 (10.0) n (%)
same,Treatment‐related AE: Flushing,obese women [6]; [16],3 (15.0) n (%)
same,Treatment‐related AE: Headache,obese women [6]; [16],3 (15.0) n (%)
same,Treatment‐related AE: Injection site erythema,obese women [6]; [16],5 (25.0) n (%)
same,Treatment‐related AE: Injection site pain,obese women [6]; [16],8 (40.0) n (%)
same,Treatment‐related AE: Injection site pruritus,obese women [6]; [16],3 (15.0) n (%)
same,Treatment‐related AE: Injection site reaction,obese women [6]; [16],20 (100.0) n (%)
same,Treatment‐related AE: Injection site swelling,obese women [6]; [16],2 (10.0) n (%)
same,Treatment‐related AE: Libido increased,obese women [6]; [16],2 (10.0) n (%)
same,Treatment‐related AE: Nausea,obese women [6]; [16],3 (15.0) n (%)
same,Treatment‐related AE: Pigmentation disorder,obese women [6]; [16],2 (10.0) n (%)
same,Treatment‐related AE: Skin hyperpigmentation,obese women [6]; [16],3 (15.0) n (%)
same,Decrease from baseline in mean systolic blood pressure,obese women [7],< 10%
same,Subjects withdrawn while receiving the regimen,obese women [8],No subjects
same,Body weight,murine model,reduced
same,Food intake,murine model,reduced
same,Body weight,rat model,reduced
same,Food intake,rat model,reduced
